Experimental data reported in ChEMBL document CHEMBL4011632, “Design, Synthesis, and Evaluation of Thiazolidine-2,4-dione Derivatives as a Novel Class of Glutaminase Inhibitors” (J Med Chem, 2017).
Active and inactive are the calls of the source. The rule behind the calls is not given here.

Assays:
[1] = biological target: T1, Glutaminase kidney isoform, mitochondrial (Homo sapiens, UniProt O94925); test: Inhibition of recombinant human His-tagged KGA (L123 to L669 residues) expressed in Escherichia coli BL21(DE3)pLysS using glutamine substrate preincubated for 10 mins followed by substrate addition measured after 60 mins by glutamate dehydrogenase coupled enzyme assay
T1 sequence (O94925 whole entry): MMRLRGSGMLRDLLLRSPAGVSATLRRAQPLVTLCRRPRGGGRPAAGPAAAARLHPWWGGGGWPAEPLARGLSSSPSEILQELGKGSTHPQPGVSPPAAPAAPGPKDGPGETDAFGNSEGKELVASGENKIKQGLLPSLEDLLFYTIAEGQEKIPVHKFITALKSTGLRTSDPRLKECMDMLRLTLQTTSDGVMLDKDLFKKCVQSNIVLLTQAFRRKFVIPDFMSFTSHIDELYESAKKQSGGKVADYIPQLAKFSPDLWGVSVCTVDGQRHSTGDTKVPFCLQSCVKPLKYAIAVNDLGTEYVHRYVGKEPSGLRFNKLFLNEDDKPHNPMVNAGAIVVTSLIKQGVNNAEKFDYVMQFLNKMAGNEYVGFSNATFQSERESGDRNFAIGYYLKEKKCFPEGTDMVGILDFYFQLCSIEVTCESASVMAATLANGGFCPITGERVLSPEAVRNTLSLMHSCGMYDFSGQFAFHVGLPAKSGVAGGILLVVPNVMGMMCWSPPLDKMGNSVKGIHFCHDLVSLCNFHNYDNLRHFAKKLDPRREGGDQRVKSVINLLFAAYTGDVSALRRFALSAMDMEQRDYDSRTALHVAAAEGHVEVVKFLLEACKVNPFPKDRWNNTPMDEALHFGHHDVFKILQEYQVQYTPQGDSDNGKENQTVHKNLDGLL

[2] = biological target: T2, Glutaminase liver isoform, mitochondrial (Homo sapiens) (UniProt Q9UI32); test: Inhibition of human GLS2 in GLS1 deficient human Aspc-1 cells assessed as decrease in cellular glutamate production after 4 hrs by amplex red glutamic acid assay
T2 sequence (whole entry): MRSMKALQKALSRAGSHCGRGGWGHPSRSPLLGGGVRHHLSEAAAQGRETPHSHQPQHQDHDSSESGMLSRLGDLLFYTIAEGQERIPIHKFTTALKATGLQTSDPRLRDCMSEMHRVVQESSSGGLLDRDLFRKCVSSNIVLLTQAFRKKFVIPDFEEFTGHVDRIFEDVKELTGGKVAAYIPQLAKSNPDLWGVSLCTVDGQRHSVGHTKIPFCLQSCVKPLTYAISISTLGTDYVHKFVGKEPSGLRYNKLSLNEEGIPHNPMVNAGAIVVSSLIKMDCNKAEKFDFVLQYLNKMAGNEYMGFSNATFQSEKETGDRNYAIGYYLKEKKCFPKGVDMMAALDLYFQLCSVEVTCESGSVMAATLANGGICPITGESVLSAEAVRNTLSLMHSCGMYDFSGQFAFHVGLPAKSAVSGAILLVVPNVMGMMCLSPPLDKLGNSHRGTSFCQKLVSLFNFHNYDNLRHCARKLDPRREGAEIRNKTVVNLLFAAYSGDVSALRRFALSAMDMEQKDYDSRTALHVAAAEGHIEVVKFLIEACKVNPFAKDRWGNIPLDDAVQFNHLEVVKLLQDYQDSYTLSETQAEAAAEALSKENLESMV
Outline: (§1)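 GLS-knockout AsPC-1 cells made with GLS-KO ZFN mRNA, single-cell cloned, and grown in glutamine-free RPMI 1640 with 10% FBS. Cells seeded at 30 000/well and grown 24 h at 37 °C. Treated 4 h with 1% DMSO vehicle or 3.13−100 μM inhibitor, washed with PBS, and lysed in NP-40 buffer (4 °C, 20 min). Lysate glutamate measured by Amplex Red. Three independent experiments in duplicate.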

[3] = species on record: Homo sapiens; test: Selectivity ratio of IC50 for recombinant human His-tagged KGA R387L mutant expressed in Escherichia coli BL21(DE3)pLysS to IC50 for human His-tagged KGA (L123 to L669 residues) expressed in Escherichia coli BL21(DE3)pLysS
[4] = Inhibition of recombinant human His-tagged KGA S384A mutant expressed in Escherichia coli BL21(DE3)pLysS using glutamine substrate preincubated for 10 mins followed by substrate addition measured after 60 mins
[5] = biological target: Glutaminase 1/2 (Homo sapiens) (UniProt O94925+Q9UI32); conditions: 3.13 to 100 uM
[6] = Inhibition of recombinant human His-tagged KGA K507A mutant expressed in Escherichia coli BL21(DE3)pLysS using glutamine substrate preincubated for 10 mins followed by substrate addition measured after 60 mins
[7] = biological target: T2, Glutaminase liver isoform, mitochondrial (Homo sapiens); test: Inhibition of human GLS2 in GLS1 deficient human Aspc-1 cells assessed as decrease in cellular glutamate production at 3.13 to 100 uM after 4 hrs by amplex red glutamic acid assay; outline: as §1
[8] = Inhibition of recombinant human His-tagged KGA R387A mutant expressed in Escherichia coli BL21(DE3)pLysS using glutamine substrate preincubated for 10 mins followed by substrate addition measured after 60 mins
[9] = biological target: T1, Glutaminase kidney isoform, mitochondrial; test: Inhibition of recombinant human MCF7 cells derived His-tagged GAC (L123 to S598 residues) expressed in Escherichia coli C41(DE3)pLysS using glutamine as substrate preincubated for 10 mins followed by substrate addition measured after 60 mins by glutamate dehydrogenase coupled enzyme assay
Outline: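 Human GAC cloned from MCF7 cDNA into pET28a(+) as a His-tagged construct. Expressed in E. coli C41(DE3)pLysS in Terrific Broth with kanamycin, induced with 1 mM IPTG for 6 h at 25 °C. Purified on Ni2+ resin with 500 mM imidazole elution and exchanged into 50 mM NaH2PO4, 50 mM Tris-HCl pH 8.0, 2 mM DTT, 50% glycerol. Activity measured by two-step glutaminase assay.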

[10] = species on record: Homo sapiens; test: Selectivity ratio of IC50 for recombinant human His-tagged KGA K507A mutant expressed in Escherichia coli BL21(DE3)pLysS to IC50 for human His-tagged KGA (L123 to L669 residues) expressed in Escherichia coli BL21(DE3)pLysS
[11] = biological target: T3, Glutaminase liver isoform, mitochondrial (Homo sapiens, UniProt Q9UI32); test: Inhibition of recombinant human His-tagged GAB (P56 to V602 residues) expressed in Escherichia coli C41(DE3)pLysS using glutamine as substrate preincubated for 10 mins followed by substrate addition measured after 60 mins by glutamate dehydrogenase coupled enzyme assay
T3 sequence (Q9UI32 whole entry): T2 sequence (whole entry)

[12] = tested on: MDA-MB-231; test: Growth inhibition of human MDA-MB-231 cells after 72 hrs by MTS assay; type: functional, cell-based; conditions: MDA-MB-231, 72 h
Outline: (§2)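 Growth inhibition by MTS viability read-out. Cells seeded in 96-well plates at 4000/well (AsPC-1) or 8500/well (MDA-MB-231). Mean ± SD from at least three independent experiments, each in duplicate.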

[13] = tested on: ASPC1; test: Anticlonogenic activity against human Aspc-1 cells at 2 uM after 21 days by crystal violet staining based assay relative to control; type: functional; conditions: ASPC1, 504 h
Outline: (§3)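 Anchorage-dependent colony formation: AsPC-1 cells seeded at 1000 cells/well in six-well plates and treated with compound. Colony formation is expressed as percent of vehicle treatment. Mean ± SD from at least three independent experiments, each in duplicate.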

[14] = tested on: ASPC1; test: Growth inhibition of human Aspc-1 cells after 72 hrs by MTS assay; type: functional, cell-based; conditions: ASPC1, 72 h; outline: as §2
[15] = species on record: Homo sapiens; test: Selectivity ratio of IC50 for recombinant human His-tagged KGA R387A mutant expressed in Escherichia coli BL21(DE3)pLysS to IC50 for human His-tagged KGA (L123 to L669 residues) expressed in Escherichia coli BL21(DE3)pLysS
[16] = tested on: ASPC1; test: Anticlonogenic activity against human Aspc-1 cells at 10 uM after 21 days by crystal violet staining based assay relative to control; type: functional; conditions: ASPC1, 504 h; outline: as §3
[17] = Inhibition of recombinant human His-tagged KGA R387L mutant expressed in Escherichia coli BL21(DE3)pLysS using glutamine substrate preincubated for 10 mins followed by substrate addition measured after 60 mins
[18] = species on record: Homo sapiens; test: Selectivity index, ratio of IC50 for recombinant human His-tagged GAB (P56-V602 residues) expressed in Escherichia coli C41(DE3)pLysS to IC50 for recombinant human His-tagged KGA (L123 to L669 residues) expressed in Escherichia coli BL21(DE3)pLysS
[19] = species on record: Homo sapiens; test: Selectivity ratio of IC50 for recombinant human His-tagged KGA S384A mutant expressed in Escherichia coli BL21(DE3)pLysS to IC50 for human His-tagged KGA (L123 to L669 residues) expressed in Escherichia coli BL21(DE3)pLysS

For O=C1NC(=O)/C(=C/c2ccc(-c3ccc(-n4c(-c5ccccc5)cc(/C=C5\SC(=O)NC5=O)c4-c4ccccc4)cc3)cc2)S1, the IC50 [1] was 0.045 µM, the inhibition [2] was “Dose-dependent effect” and the Ratio IC50 [3] was 13.4. For the same compound, the IC50 [4] was 0.078 µM, the inhibition [5] was “Active” and the IC50 [6] was 0.187 µM. For the same compound, the inhibition [7] was “Active”, the IC50 [8] was 8.88 µM and the IC50 [9] was 0.151 µM. The Ratio IC50 [10] was 4.2, the IC50 [11] was 0.261 µM and the IC50 [12] was 13.4 µM. The inhibition at 2 µM [13] was 79%, the IC50 [14] was 10 µM and the Ratio IC50 [15] was 197. For the same compound, the inhibition at 10 µM [16] was 94%, the IC50 [17] was 0.603 µM and the Ratio IC50 [18] was 5.8. The Ratio IC50 [19] was 1.7.

In the case of CCc1cc(-c2ccc(-n3c(C)cc(/C=C4\SC(=O)NC4=O)c3C)cc2C#N)ccc1/C=C1\SC(=O)NC1=O, the IC50 [1] is reported as 0.059 µM, the IC50 [9] is reported as 0.092 µM and the IC50 [11] is reported as 1.19 µM. It also gave a Ratio IC50 [18] of 20.

Cc1cc(/C=C2\SC(=O)NC2=O)c(C)n1-c1ccc(-c2ccc(/C=C3\SC(=O)NC3=O)cc2)c(O)c1 gave an IC50 [1] of 0.247 µM, an IC50 [9] of 0.76 µM and an IC50 [11] of 5.72 µM. The Ratio IC50 [18] was 23.

For CCc1cc(-c2ccc(-n3c(C)cc(/C=C4\SC(=O)NC4=O)c3C)cc2)ccc1/C=C1\SC(=O)NC1=O, the IC50 [1] was 0.039 µM, the IC50 [9] was 0.087 µM and the IC50 [11] was 1.03 µM. For the same compound, the IC50 [12] was 15.3 µM, the inhibition at 2 µM [13] was 28% and the IC50 [14] was 12.5 µM. For the same compound, the inhibition at 10 µM [16] was 59% and the Ratio IC50 [18] was 26.

For CCc1cc(-c2ccc(-n3c(C)cc(/C=C4\SC(=O)NC4=O)c3C)cc2OC)ccc1/C=C1\SC(=O)NC1=O, the IC50 [1] was 0.066 µM, the IC50 [9] was 0.177 µM and the IC50 [11] was 1.19 µM. The Ratio IC50 [18] was 18.

Work on COc1cc(-n2c(-c3cccs3)cc(/C=C3\SC(=O)NC3=O)c2-c2cccs2)ccc1-c1ccc(/C=C2\SC(=O)NC2=O)cc1 yielded an IC50 [1] of 0.035 µM, an IC50 [9] of 0.053 µM and an IC50 [11] of 0.269 µM. It also gave an IC50 [12] of 10.6 µM, an inhibition at 2 µM [13] of 89% and an IC50 [14] of 11.9 µM. The inhibition at 10 µM [16] was 95% and the Ratio IC50 [18] was 7.7.

Compound O=C1NC(=O)/C(=C/c2cc(-c3cccs3)n(-c3ccc(Br)cc3)c2-c2cccs2)S1 has an IC50 [1] of 0.754 µM, an IC50 [9] of 1.27 µM and an IC50 [11] of 3.78 µM. It also gave a Ratio IC50 [18] of 5.

Compound O=C1NC(=O)/C(=C/c2cc(-c3ccccc3)n(-c3ccc(Br)cc3)c2-c2ccccc2)S1 has an IC50 [1] of 4.9 µM, an IC50 [9] of 8.76 µM and an IC50 [11] of 11.8 µM. For the same compound, the Ratio IC50 [18] was 2.4.

For CCc1cc(-c2ccc(-n3c(-c4ccccc4)cc(/C=C4\SC(=O)NC4=O)c3-c3ccccc3)cc2)ccc1/C=C1\SC(=O)NC1=O, the IC50 [1] was 0.056 µM, the IC50 [9] was 0.217 µM and the IC50 [11] was 1.24 µM. It also gave an IC50 [12] of 8.2 µM, an inhibition at 2 µM [13] of 51% and an IC50 [14] of 8.8 µM. For the same compound, the inhibition at 10 µM [16] was 91% and the Ratio IC50 [18] was 22.

With COc1cc(-n2c(C)cc(/C=C3\SC(=O)NC3=O)c2C)ccc1-c1ccc(/C=C2\SC(=O)NC2=O)cc1 the IC50 [1] was 0.243 µM, the IC50 [9] was 0.355 µM and the IC50 [11] was 2.14 µM. The Ratio IC50 [18] was 8.8.

CCc1cc(-c2ccc(-n3c(-c4cccs4)cc(/C=C4\SC(=O)NC4=O)c3-c3cccs3)cc2)ccc1/C=C1\SC(=O)NC1=O showed an IC50 [1] of 0.054 µM, an IC50 [9] of 0.391 µM and an IC50 [11] of 1.72 µM. The IC50 [12] was 26.3 µM, the inhibition at 2 µM [13] was 44% and the IC50 [14] was 24.8 µM. The inhibition at 10 µM [16] was 89% and the Ratio IC50 [18] was 32.

With Cc1cc(/C=C2\SC(=O)NC2=O)c(C)n1-c1ccc(Br)cc1 the IC50 [1] was 3.1 µM, the IC50 [9] was 5.37 µM and the IC50 [11] was > 100 µM. The Ratio IC50 [18] was > 32.

Work on COc1cc(-n2c(-c3ccccc3)cc(/C=C3\SC(=O)NC3=O)c2-c2ccccc2)ccc1-c1ccc(/C=C2\SC(=O)NC2=O)cc1 yielded an IC50 [1] of 0.048 µM, an IC50 [9] of 0.148 µM and an IC50 [11] of 0.787 µM. The IC50 [12] was 8.9 µM, the inhibition at 2 µM [13] was 90% and the IC50 [14] was 12 µM. The inhibition at 10 µM [16] was 95% and the Ratio IC50 [18] was 16.
